{
  "source": "ChEMBL document CHEMBL3425481",
  "about": "“Design, synthesis and anticancer activity of matrine-1H-1,2,3-triazole-chalcone conjugates” (Bioorg Med Chem Lett, 2015)",
  "key": {"[1]": {"system": "HeLa", "experiment": "Antiproliferative activity against human HeLa cells assessed as inhibition of cell proliferation incubated for 48 hrs by CCK8 assay", "assay_type": "functional, cell-based", "how_it_was_run": "(§1)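 Human A549 lung, Hela cervical, Bel-7402 hepatocellular and MCF-7 breast cancer cells, plus mouse embryo fibroblast NIH3T3, tested for anti-proliferative activity by CCK-8 assay. For the matrine combination tests, the chalcone and matrine were used at a 1:1 molar ratio; values given as IC50.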"}, "[2]": {"system": "A549", "experiment": "Antitumor activity against human A549 cells xenografted in Balb/ca-nu mouse assessed as tumor growth inhibition at 2.5 mg/kg, iv dosed every 3 days for total of 7 dosing rounds measured on day 12 after treatment", "assay_type": "functional", "conditions": "read-out: TGI", "how_it_was_run": "(§2)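 A549 xenograft in mice, dosed by tail vein injection every 3 days; vehicle saline plus 0.2% Tween 80. n = 8 per treatment group, 6 in the vehicle group. Mean ± SE.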"}, "[3]": {"system": "A549", "experiment": "Antitumor activity against human A549 cells xenografted in Balb/ca-nu mouse assessed as tumor growth inhibition at 10 mg/kg, iv dosed every 3 days for total of 7 dosing rounds measured on day 16 after treatment", "assay_type": "functional", "conditions": "read-out: TGI", "how_it_was_run": "as §2"}, "[4]": {"system": "A549", "experiment": "Induction of apoptosis in human A549 cells assessed as late apoptosis cells level at 2 times antiproliferative IC50 incubated for 24 hrs by Annexin V-FITC/propidium iodide double staining based flow cytometry (reference value: 0.127%)", "assay_type": "functional"}, "[5]": {"system": "A549", "experiment": "Antitumor activity against human A549 cells xenografted in Balb/ca-nu mouse assessed as tumor growth inhibition at 5 mg/kg, iv dosed every 3 days for total of 7 dosing rounds measured on day 10 after treatment", "assay_type": "functional", "conditions": "read-out: TGI", "how_it_was_run": "as §2"}, "[6]": {"system": "Mus musculus", "experiment": "Toxicity in human A549 cells xenografted Balb/ca-nu mouse assessed as effect on body weight at 2.5 to 10 mg/kg, iv dosed every 3 days for total of 7 dosing rounds measured on day 10 to day 20 after treatment", "assay_type": "organism-based", "parameters": "dose 2.5-10 mg/kg, route intravenous", "conditions": "in vivo, 72 h", "how_it_was_run": "as §2"}, "[7]": {"system": "A549", "experiment": "Antitumor activity against human A549 cells xenografted in Balb/ca-nu mouse assessed as tumor growth inhibition at 5 mg/kg, iv dosed every 3 days for total of 7 dosing rounds measured on day 18 after treatment", "assay_type": "functional", "conditions": "read-out: TGI", "how_it_was_run": "as §2"}, "[8]": {"experiment": "Antiproliferative activity against human Bel7402 cells assessed as inhibition of cell proliferation incubated for 48 hrs by CCK8 assay", "assay_type": "functional, cell-based", "conditions": "Bel-7402, 48 h", "how_it_was_run": "as §1"}, "[9]": {"system": "A549", "experiment": "Antitumor activity against human A549 cells xenografted in Balb/ca-nu mouse assessed as tumor growth inhibition at 2.5 to 10 mg/kg, iv dosed every 3 days for total of 7 dosing rounds measured after 20 days post dose", "assay_type": "functional, organism-based", "how_it_was_run": "as §2"}, "[10]": {"system": "A549", "experiment": "Induction of apoptosis in human A549 cells assessed as necrosis cells level at 0.5 times antiproliferative IC50 incubated for 24 hrs by Annexin V-FITC/propidium iodide double staining based flow cytometry (reference value: 0.042%)", "assay_type": "functional"}, "[11]": {"system": "A549", "experiment": "Induction of apoptosis in human A549 cells incubated for 24 hrs by Annexin V-FITC/propidium iodide double staining based flow cytometry", "assay_type": "functional, cell-based"}, "[12]": {"system": "A549", "experiment": "Antitumor activity against human A549 cells xenografted in Balb/ca-nu mouse assessed as tumor growth inhibition at 2.5 mg/kg, iv dosed every 3 days for total of 7 dosing rounds measured on day 14 after treatment", "assay_type": "functional", "conditions": "read-out: TGI", "how_it_was_run": "as §2"}, "[13]": {"system": "A549", "experiment": "Antitumor activity against human A549 cells xenografted in Balb/ca-nu mouse assessed as tumor growth inhibition at 10 mg/kg, iv dosed every 3 days for total of 7 dosing rounds measured on day 10 after treatment", "assay_type": "functional", "conditions": "read-out: TGI", "how_it_was_run": "as §2"}, "[14]": {"system": "A549", "experiment": "Antiproliferative activity against human A549 cells assessed as inhibition of cell proliferation incubated for 48 hrs by CCK8 assay", "assay_type": "functional, cell-based", "conditions": "A549, 48 h", "how_it_was_run": "as §1"}, "[15]": {"system": "A549", "experiment": "Potency index, ratio of IC50 for 5-fluorouracil to IC50 for compound against human A549 cells incubated for 48 hrs by CCK8 assay", "assay_type": "functional"}, "[16]": {"system": "A549", "experiment": "Antitumor activity against human A549 cells xenografted in Balb/ca-nu mouse assessed as tumor growth inhibition at 5 mg/kg, iv dosed every 3 days for total of 7 dosing rounds measured on day 12 after treatment", "assay_type": "functional", "conditions": "read-out: TGI", "how_it_was_run": "as §2"}, "[17]": {"system": "A549", "experiment": "Antitumor activity against human A549 cells xenografted in Balb/ca-nu mouse assessed as tumor growth inhibition at 10 mg/kg, iv dosed every 3 days for total of 7 dosing rounds measured on day 20 after treatment", "assay_type": "functional", "conditions": "read-out: TGI", "how_it_was_run": "as §2"}, "[18]": {"system": "A549", "experiment": "Induction of apoptosis in human A549 cells assessed as early apoptosis cells level at IC50 incubated for 24 hrs by Annexin V-FITC/propidium iodide double staining based flow cytometry (reference value: 0.116%)", "assay_type": "functional"}, "[19]": {"system": "A549", "experiment": "Antitumor activity against human A549 cells xenografted in Balb/ca-nu mouse assessed as tumor growth inhibition at 2.5 mg/kg, iv dosed every 3 days for total of 7 dosing rounds measured on day 16 after treatment", "assay_type": "functional", "conditions": "read-out: TGI", "how_it_was_run": "as §2"}, "[20]": {"system": "A549", "experiment": "Induction of apoptosis in human A549 cells assessed as early apoptosis cells level at 0.5 times antiproliferative IC50 incubated for 24 hrs by Annexin V-FITC/propidium iodide double staining based flow cytometry (reference value: 0.116%)", "assay_type": "functional"}, "[21]": {"system": "A549", "experiment": "Antitumor activity against human A549 cells xenografted in Balb/ca-nu mouse assessed as tumor growth inhibition at 10 mg/kg, iv dosed every 3 days for total of 7 dosing rounds measured on day 18 after treatment", "assay_type": "functional", "conditions": "read-out: TGI", "how_it_was_run": "as §2"}, "[22]": {"system": "A549", "experiment": "Antitumor activity against human A549 cells xenografted in Balb/ca-nu mouse assessed as tumor growth inhibition at 10 mg/kg, iv dosed every 3 days for total of 7 dosing rounds measured on day 12 after treatment", "assay_type": "functional", "conditions": "read-out: TGI", "how_it_was_run": "as §2"}, "[23]": {"system": "A549", "experiment": "Induction of apoptosis in human A549 cells assessed as necrosis cells level at IC50 incubated for 24 hrs by Annexin V-FITC/propidium iodide double staining based flow cytometry (reference value: 0.042%)", "assay_type": "functional"}, "[24]": {"system": "A549", "experiment": "Antitumor activity against human A549 cells xenografted in Balb/ca-nu mouse assessed as tumor growth inhibition at 5 mg/kg, iv dosed every 3 days for total of 7 dosing rounds measured on day 14 after treatment", "assay_type": "functional", "conditions": "read-out: TGI", "how_it_was_run": "as §2"}, "[25]": {"system": "A549", "experiment": "Antitumor activity against human A549 cells xenografted in Balb/ca-nu mouse assessed as tumor growth inhibition at 5 mg/kg, iv dosed every 3 days for total of 7 dosing rounds measured on day 16 after treatment", "assay_type": "functional", "conditions": "read-out: TGI", "how_it_was_run": "as §2"}, "[26]": {"system": "A549", "experiment": "Antitumor activity against human A549 cells xenografted in Balb/ca-nu mouse assessed as tumor growth inhibition at 10 mg/kg, iv dosed every 3 days for total of 7 dosing rounds measured on day 8 after treatment", "assay_type": "functional, organism-based", "parameters": "dose 10 mg/kg", "how_it_was_run": "as §2"}, "[27]": {"system": "A549", "experiment": "Induction of apoptosis in human A549 cells assessed as viable cells level at 2 times antiproliferative IC50 incubated for 24 hrs by Annexin V-FITC/propidium iodide double staining based flow cytometry (reference value: 99.7%)", "assay_type": "functional"}, "[28]": {"system": "A549", "experiment": "Antitumor activity against human A549 cells xenografted in Balb/ca-nu mouse assessed as tumor growth inhibition at 10 mg/kg, iv dosed every 3 days for total of 7 dosing rounds measured on day 14 after treatment", "assay_type": "functional", "conditions": "read-out: TGI", "how_it_was_run": "as §2"}, "[29]": {"system": "A549", "experiment": "Induction of apoptosis in human A549 cells assessed as viable cells level at 0.5 times antiproliferative IC50 incubated for 24 hrs by Annexin V-FITC/propidium iodide double staining based flow cytometry (reference value: 99.7%)", "assay_type": "functional"}, "[30]": {"system": "A549", "experiment": "Induction of apoptosis in human A549 cells assessed as early apoptosis cells level at 2 times antiproliferative IC50 incubated for 24 hrs by Annexin V-FITC/propidium iodide double staining based flow cytometry (reference value: 0.116%)", "assay_type": "functional"}, "[31]": {"system": "A549", "experiment": "Induction of apoptosis in human A549 cells assessed as necrosis cells level at 2 times antiproliferative IC50 incubated for 24 hrs by Annexin V-FITC/propidium iodide double staining based flow cytometry (reference value: 0.042%)", "assay_type": "functional"}},
  "note": "The source made the active and inactive calls. The rule behind the calls is not given here.",
  "data": [
    {"smiles": "O=C(/C=C/c1cccc(Cl)c1)c1ccc(OCc2cn([C@H]3CC(=O)N4C[C@@H]5CCCN6CCC[C@@H]([C@H]56)[C@H]4C3)nn2)cc1O", "values": [
      {"measurement": "IC50", "setting": "[1]", "value": 7.31, "unit": "µM"},
      {"measurement": "inhibition in vivo at 2.5 mg/kg", "setting": "[2]", "value": 12.2, "unit": "%"},
      {"measurement": "inhibition in vivo at 10 mg/kg", "setting": "[3]", "value": 83.7, "unit": "%"},
      {"measurement": "Activity", "setting": "[4]", "value": 33.1, "unit": "%"},
      {"measurement": "inhibition in vivo at 5 mg/kg", "setting": "[5]", "value": 29, "unit": "%"},
      {"measurement": "Activity", "setting": "[6]", "value": "Non-toxic"},
      {"measurement": "inhibition in vivo at 5 mg/kg", "setting": "[7]", "value": 60.5, "unit": "%"},
      {"measurement": "IC50", "setting": "[8]", "value": 5.6, "unit": "µM"},
      {"measurement": "TGI", "setting": "[9]", "value": "Dose-dependent effect"},
      {"measurement": "Activity", "setting": "[10]", "value": 5.99, "unit": "%"},
      {"measurement": "Activity", "setting": "[11]", "value": "Dose-dependent effect"},
      {"measurement": "inhibition in vivo at 2.5 mg/kg", "setting": "[12]", "value": 23.3, "unit": "%"},
      {"measurement": "inhibition in vivo at 10 mg/kg", "setting": "[13]", "value": 60.5, "unit": "%"},
      {"measurement": "IC50", "setting": "[14]", "value": 5.01, "unit": "µM"},
      {"measurement": "Ratio IC50", "setting": "[15]", "value": 8},
      {"measurement": "inhibition in vivo at 5 mg/kg", "setting": "[16]", "value": 34.8, "unit": "%"},
      {"measurement": "inhibition in vivo at 10 mg/kg", "setting": "[17]", "value": 89.6, "unit": "%"},
      {"measurement": "Activity", "setting": "[18]", "value": 31.1, "unit": "%"},
      {"measurement": "inhibition in vivo at 2.5 mg/kg", "setting": "[19]", "value": 33.2, "unit": "%"},
      {"measurement": "Activity", "setting": "[20]", "value": 19.8, "unit": "%"},
      {"measurement": "inhibition in vivo at 10 mg/kg", "setting": "[21]", "value": 86.9, "unit": "%"},
      {"measurement": "inhibition in vivo at 10 mg/kg", "setting": "[22]", "value": 70.9, "unit": "%"},
      {"measurement": "Activity", "setting": "[23]", "value": 4.95, "unit": "%"},
      {"measurement": "inhibition in vivo at 5 mg/kg", "setting": "[24]", "value": 45.9, "unit": "%"},
      {"measurement": "inhibition in vivo at 5 mg/kg", "setting": "[25]", "value": 54.9, "unit": "%"},
      {"measurement": "TGI", "setting": "[26]", "value": "Active"},
      {"measurement": "Activity", "setting": "[27]", "value": 30.1, "unit": "%"},
      {"measurement": "inhibition in vivo at 10 mg/kg", "setting": "[28]", "value": 78.8, "unit": "%"},
      {"measurement": "Activity", "setting": "[29]", "value": 57.9, "unit": "%"},
      {"measurement": "Activity", "setting": "[30]", "value": 34.2, "unit": "%"},
      {"measurement": "Activity", "setting": "[31]", "value": 2.57, "unit": "%"}
    ]}
  ]
}
